Results taken from ChEMBL document CHEMBL4014334, “BET Bromodomain Inhibitors with One-Step Synthesis Discovered from Virtual Screen” (J Med Chem, 2017).
Active and inactive are the calls of the source. No cut-off for these calls is given here.

Key:
[1] = molecular target: T1, Bromodomain testis-specific protein (Homo sapiens, UniProt Q58F21); assay: Inhibition of BI-BODIPY binding to BRDT bromodomain 1 (29 to 134 residues) (unknown origin) expressed in Escherichia coli BL21(DE3) by fluorescence anisotropy assay
[2] = molecular target: T2, Bromodomain-containing protein 4 (Homo sapiens, UniProt O60885); assay: Inhibition of BI-BODIPY binding to BRD4 bromodomain 1 (42 to 168 residues)(unknown origin) expressed in Escherichia coli BL21(DE3) by fluorescence anisotropy assay
Procedure, shortened: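 Competition fluorescence anisotropy in 50 mM Tris, 100 mM NaCl, pH 7.4, 4 mM CHAPS, 0.5% DMSO; BrdT also contains 3 mM DTT. Tracer BI-BODIPY is at 0.025 μM. Protein is set at the level giving 80% tracer bound. Ex 485/em 535. A four-parameter IC50 is converted to Ki by a Cheng-Prusoff variant, from ≥3 independent experiments.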

[3] = molecular target: T1, Bromodomain testis-specific protein; assay: Binding affinity to BRDT bromodomain 1 (29 to 134 residues)(unknown origin) expressed in Escherichia coli BL21(DE3) assessed as change in melting temperature at 150 uM at 25 to 75 degC after 5 mins by SYPRO orange dye based differential scanning fluorimetric analysis
Procedure, shortened: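 DSF with 10 μM BrdT(1) in 50 mM HEPES pH 7.5, 100 mM NaCl, with 5x SYPRO Orange. The 8-point dose range is 1250–9 μM at 2.5% DMSO, run in duplicate. After 5 min at 25 °C, samples are heated from 25 to 75 °C in 0.2 °C steps. Tm is the peak of the negative first derivative. ΔTm is taken against the DMSO control. Plates with Z' below 0.5 are excluded.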

MM1.S [4] = assay: Cytotoxicity against human MM1S cells assessed as reduction in cell viability after 72 hrs by MTT assay; type: functional, cell-based
[5] = molecular target: T2, Bromodomain-containing protein 4; assay: Binding affinity to 5FW-labeled BRD4 bromodomain 1 (unknown origin) expressed in Escherichia coli BL21(DE3) by PrOF NMR spectroscopic analysis
Procedure, shortened: (§1)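 BrdT samples also contain 3 mM DTT. Spectra recorded with compound present and absent at 500 MHz, 90° flip angle, 0.7 s relaxation delay, 0.1 s acquisition, 500 transients. The read-out is broadening or shift of the binding-pocket Trp resonance.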

[6] = molecular target: T2, Bromodomain-containing protein 4; assay: Binding affinity to 5FW-labeled BRD4 bromodomain 1 (unknown origin) up to 600 uM by PrOF NMR spectroscopic analysis; procedure, shortened: as §1
[7] = molecular target: T2, Bromodomain-containing protein 4; assay: Inhibition of BRD4 bromodomain in human MM1S cells assessed as reduction in c-Myc levels up to 10 uM after 6 hrs by Western blot analysis; type: cell-based
Procedure, shortened: (§2)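 MM1.S cells (1×10^6 per well) are treated with increasing inhibitor concentrations for 6 h, then lysed with protease/phosphatase inhibitors and 5 mM EDTA at 4 °C. Lysates are resolved by SDS-PAGE and immunoblotted for c-Myc and p21Cip1, with vinculin as loading reference and chemiluminescent detection.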

[8] = molecular target: T2, Bromodomain-containing protein 4; assay: Inhibition of BRD4 bromodomain in human MM1S cells assessed as upregulation of p21Cip1 levels up to 10 uM after 6 hrs by Western blot analysis; type: cell-based; procedure, shortened: as §2
[9] = molecular target: T1, Bromodomain testis-specific protein; assay: Inhibition of BRDT bromodomain 2 (unknown origin) by fluorescence anisotropy assay
MM1.S [10] = assay: Cytotoxicity against human MM1S cells assessed as reduction in cell viability up to 10 uM after 72 hrs by MTT assay; type: functional, cell-based
Procedure, shortened: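 MM1.S cells are grown in RPMI-1640 with 10% FBS at 37 °C and 5% CO2. About 20,000 cells per well are exposed to compound or 0.1% DMSO vehicle for 72 h, with 6 replicates per concentration. MTT (2 mg/ml) is added for 3 h at 37 °C and formazan is dissolved in DMSO. A540 is read and IC50 is fitted.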

| Ki [1] [nM] | Ki [2] [nM] | ΔTm [3] [°C] | IC50 [1] [nM] | Structure (SMILES) | other results |
| --- | --- | --- | --- | --- | --- |
| 23000 | 10000 | 0.06 |  | CCn1c2c(c(=O)[nH]c1=O)C(c1ccc(C)cc1)C1=C(CCC1=O)N2 (stereo not drawn) |  |
|  | 14000 |  | 2200 | C=CCN1CC2=C(C1=O)C(c1ccc(C)cc1)c1c(n(CC)c(=O)[nH]c1=O)N2 (stereo not drawn) | IC50 [2]: 630 nM |
|  |  |  | 140000 | CCn1c(=O)n(CC)c2cc(C=O)ccc21 |  |
| > 40000 |  | -1.1 |  | Cn1c2c(c(=O)[nH]c1=O)C(c1ccccc1)C1=C(COC1=O)N2 (stereo not drawn) |  |
| 2400 | 1200 | 0.14 |  | CCCn1c2c(c(=O)[nH]c1=O)C(c1ccccc1)C1=C(COC1=O)N2 (stereo not drawn) |  |
|  |  |  | 68000 | C/N=c1\[nH]c2c(c(=O)[nH]c(=O)n2C)n1Cc1ccc(F)cc1 |  |
| 5600 | 2500 | -0.04 |  | CCn1c2c(c(=O)[nH]c1=O)C(c1ccc(C)cc1)C1=C(CN(C)C1=O)N2 (stereo not drawn) |  |
|  |  |  | 67000 | CCCN1C(=O)c2c[nH]c(C)c2C1c1cc(OC)ccc1OC (stereo not drawn) |  |
| 220 | 140 |  | 1000 | CCn1c2c(c(=O)[nH]c1=O)C(c1ccc(C)cc1)C1=C(CN(CCc3ccccc3)C1=O)N2 (stereo not drawn) | IC50 [2]: 1000 nM; IC50 (MM1.S [4]): 1200 nM |
| 230 | 190 |  | 550 | CCn1c2c(c(=O)[nH]c1=O)C(c1ccc(C)cc1)C1=C(CN(Cc3ccccc3)C1=O)N2 (stereo not drawn) | IC50 [2]: 240 nM; IC50 (MM1.S [4]): 2100 nM |
| 200 | 110 |  | 760 | CCn1c2c(c(=O)[nH]c1=O)C(c1ccc(C)cc1)C1=C(CN(CCc3ccc(O)cc3)C1=O)N2 (stereo not drawn) | IC50 [2]: 390 nM; Activity [5]: Active |
| > 40000 |  | -0.46 |  | Cc1ccc(C2C3=C(COC3=O)Nc3c2c(=O)n(C)c(=O)n3C)cc1 (stereo not drawn) |  |
| 1100 | 300 | 1.4 |  | CCn1c2c(c(=O)[nH]c1=O)C(c1ccc(Cl)cc1)C1=C(COC1=O)N2 (stereo not drawn) |  |
|  |  |  | 120000 | CON/C=N/c1nc2nccc(-c3cccnc3)n2n1 |  |
| 850 | 160 | -0.54 |  | Cc1ccc(C2C3=C(COC3=O)Nc3c2c(=O)[nH]c(=O)n3CC(F)(F)F)cc1 (stereo not drawn) | Activity [6]: Active; inhibition [7]: inactive; inhibition [8]: inactive; Ki [9]: ≤ 450 nM; Activity (MM1.S [10]): inactive |
| > 40000 | > 40000 |  |  | CCn1c2c(c(=O)n(C)c1=O)C(c1ccc(C)cc1)C1=C(COC1=O)N2 (stereo not drawn) |  |
